Experimental data published in ChEMBL document CHEMBL3525900, “Pharmacokinetics, distribution, and metabolism of [14C]sunitinib in rats, monkeys, and humans” (Drug Metab Dispos, 2012).
One block for each compound: values may come before it.

Legend:
[1] = Drug excretion in feces of female cynomolgus monkey treated with [14C]sunitinib at 6 mg/kg, po administered as single dose by liquid scintillation counting; format: ADME, organism-based, Macaca fascicularis; design: dose 6 mg/kg, dosed compound name [14C]Sunitinib, route oral; conditions: in vivo
Summary of the method: (§1)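 Cynomolgus monkeys given one oral gavage dose of [14C]sunitinib L-malate, 6 mg/kg (37 µCi/kg). Urine collected at 0-4, 4-8 and 8-24 h, feces at 0-8 and 8-24 h, then both daily to 14 days; samples stored at -80 °C. Duplicate urine aliquots counted by liquid scintillation; homogenized feces combusted before counting.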

[2] = Drug excretion in feces of male cynomolgus monkey treated with [14C]sunitinib at 6 mg/kg, po administered as single dose by liquid scintillation counting; format: ADME, organism-based, Macaca fascicularis; design: dose 6 mg/kg, dosed compound name [14C]Sunitinib, route oral; conditions: in vivo; summary of the method: as §1
[3] = Drug excretion in feces of human treated with [14C]sunitinib at 50 mg, po administered as single dose by liquid scintillation counting; conditions: in vivo
[4] = Drug excretion in feces of female Sprague-Dawley rat treated with [14C]sunitinib at 5 mg/kg, iv administered as single dose by liquid scintillation counting; format: ADME, organism-based; design: dose 5 mg/kg, dosed compound name [14C]Sunitinib, route intravenous; conditions: in vivo
Summary of the method: (§2)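 Five female rats given a single tail-vein bolus of [14C]sunitinib L-malate, 5 mg/kg free base equivalents (50 µCi/kg). Urine and feces collected over 0-72 h into dry-ice cooled containers. Urine counted directly by liquid scintillation; feces homogenized and combusted in oxygen before counting. Expired air also monitored.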

[5] = Drug excretion in urine of female Sprague-Dawley rat treated with [14C]sunitinib at 5 mg/kg, iv administered as single dose by liquid scintillation counting; format: ADME, organism-based; design: dose 5 mg/kg, dosed compound name [14C]Sunitinib, route intravenous; conditions: in vivo; summary of the method: as §2
[6] = Drug excretion in urine of female cynomolgus monkey treated with [14C]sunitinib at 6 mg/kg, po administered as single dose by liquid scintillation counting; format: ADME, organism-based, Macaca fascicularis; design: dose 6 mg/kg, dosed compound name [14C]Sunitinib, route oral; conditions: in vivo; summary of the method: as §1
Rattus norvegicus [7] = assay: Cmax in female Sprague-Dawley rat plasma treated with [14C]sunitinib at 15 mg/kg, po administered as single dose by LC/MS/MS analysis; format: ADME, organism-based; design: dose 15 mg/kg, dosed compound name [14C]Sunitinib, route oral; conditions: in vivo
Summary of the method: (§3)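 Single dose of [14C]sunitinib L-malate as free base, 50 µCi/kg. IV dose was 5 mg/kg by tail vein in 5 females. Oral dose was 15 mg/kg by gavage in 3 females and 3 males. Total radioactivity was by scintillation counting. […] Cmax was read from raw data, t½ by log-linear regression, AUC by linear trapezoidal rule.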

Rattus norvegicus [8] = assay: Tmax in female Sprague-Dawley rat plasma treated with [14C]sunitinib at 15 mg/kg, po administered as single dose by LC/MS/MS analysis; format: ADME, organism-based; design: dose 15 mg/kg, dosed compound name [14C]Sunitinib, route oral; conditions: in vivo
Rattus norvegicus [9] = assay: AUC (0 to infinity) in female Sprague-Dawley rat plasma treated with [14C]sunitinib at 15 mg/kg, po administered as single dose by LC/MS/MS analysis; format: ADME, organism-based; design: time infinity, dose 15 mg/kg, dosed compound name [14C]Sunitinib, route oral; conditions: in vivo; summary of the method: as §3
Rattus norvegicus [10] = assay: Apparent terminal half life in female Sprague-Dawley rat plasma treated with [14C]sunitinib at 15 mg/kg, po administered as single dose by LC/MS/MS analysis; format: ADME, organism-based; design: dose 15 mg/kg, dosed compound name [14C]Sunitinib, route oral; conditions: in vivo; summary of the method: as §3
Rattus norvegicus [11] = assay: Cmax in male Sprague-Dawley rat plasma treated with [14C]sunitinib at 15 mg/kg, po administered as single dose by LC/MS/MS analysis; format: ADME, organism-based; design: dose 15 mg/kg, dosed compound name [14C]Sunitinib, route oral; conditions: in vivo; summary of the method: as §3
Rattus norvegicus [12] = assay: Tmax in male Sprague-Dawley rat plasma treated with [14C]sunitinib at 15 mg/kg, po administered as single dose by LC/MS/MS analysis; format: ADME, organism-based; design: dose 15 mg/kg, dosed compound name [14C]Sunitinib, route oral; conditions: in vivo
Rattus norvegicus [13] = assay: AUC (0 to infinity) in male Sprague-Dawley rat plasma treated with [14C]sunitinib at 15 mg/kg, po administered as single dose by LC/MS/MS analysis; format: ADME, organism-based; design: time infinity, dose 15 mg/kg, dosed compound name [14C]Sunitinib, route oral; conditions: in vivo; summary of the method: as §3
Rattus norvegicus [14] = assay: Apparent terminal half life in male Sprague-Dawley rat plasma treated with [14C]sunitinib at 15 mg/kg, po administered as single dose by LC/MS/MS analysis; format: ADME, organism-based; design: dose 15 mg/kg, dosed compound name [14C]Sunitinib, route oral; conditions: in vivo; summary of the method: as §3
Rattus norvegicus [15] = assay: Cmax in female Sprague-Dawley rat plasma treated with [14C]sunitinib at 5 mg/kg, iv administered as single dose by LC/MS/MS analysis; format: ADME, organism-based; design: dose 5 mg/kg, dosed compound name [14C]Sunitinib, route intravenous; conditions: in vivo; summary of the method: as §3
Rattus norvegicus [16] = assay: Tmax in female Sprague-Dawley rat plasma treated with [14C]sunitinib at 5 mg/kg, iv administered as single dose by LC/MS/MS analysis; format: ADME, organism-based; design: dose 5 mg/kg, dosed compound name [14C]Sunitinib, route intravenous; conditions: in vivo
Rattus norvegicus [17] = assay: AUC (0 to infinity) in female Sprague-Dawley rat plasma treated with [14C]sunitinib at 5 mg/kg, iv administered as single dose by LC/MS/MS analysis; format: ADME, organism-based; design: time infinity, dose 5 mg/kg, dosed compound name [14C]Sunitinib, route intravenous; conditions: in vivo; summary of the method: as §3
Homo sapiens [18] = assay: Cmax in human plasma treated with [14C]sunitinib at 50 mg, po administered as single dose by LC/MS/MS analysis; format: ADME, organism-based; design: dose 50 mg, route oral, dosed compound name [14C]Sunitinib; conditions: in vivo
Summary of the method: (§4)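 Open-label phase I study in 8 subjects given one 50 mg oral dose of [14C]sunitinib (100 µCi). Plasma total radioactivity was counted by scintillation on triplicate 0.25 mL aliquots. Sunitinib was quantified by LC-MS-MS. Noncompartmental analysis: Cmax read directly, terminal t½ = ln(2)/slope of the log-concentration regression, AUC by linear trapezoidal rule to the last detectable concentration.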

Homo sapiens [19] = assay: Tmax in human plasma treated with [14C]sunitinib at 50 mg, po administered as single dose by LC/MS/MS analysis; format: ADME, organism-based; design: dosed compound name [14C]Sunitinib; conditions: in vivo
Homo sapiens [20] = assay: AUC (0 to infinity) in human plasma treated with [14C]sunitinib at 50 mg, po administered as single dose by LC/MS/MS analysis; format: ADME, organism-based; design: dose 50 mg, time infinity, route oral, dosed compound name [14C]Sunitinib; conditions: in vivo; summary of the method: as §4
Homo sapiens [21] = assay: Terminal half life in human plasma treated with [14C]sunitinib at 50 mg, po administered as single dose by LC/MS/MS analysis; format: ADME, organism-based; design: dosed compound name [14C]Sunitinib; conditions: in vivo
Cynomolgus monkey [22] = assay: Cmax in female cynomolgus monkey plasma treated with [14C]sunitinib at 6 mg/kg, po administered as single dose by LC/MS/MS analysis; format: ADME, organism-based, Macaca fascicularis; design: dose 6 mg/kg, dosed compound name [14C]Sunitinib, route oral; conditions: in vivo
Summary of the method: (§5)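 Cynomolgus monkeys of both sexes received one oral gavage of [14C]sunitinib L-malate at 6 mg/kg (37 µCi/kg). Femoral-vein blood was taken into heparin from 0.5 to 336 h. Plasma was kept cold and protected from light, then stored at -80 °C. Total radioactivity was by scintillation counting and sunitinib by methanol-extraction LC-MS-MS. Cmax was from raw data, t½ from the log-linear terminal slope, AUC(0-∞) by linear trapezoidal rule.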

Cynomolgus monkey [23] = assay: Tmax in female cynomolgus monkey plasma treated with [14C]sunitinib at 6 mg/kg, po administered as single dose by LC/MS/MS analysis; format: ADME, organism-based, Macaca fascicularis; design: dose 6 mg/kg, dosed compound name [14C]Sunitinib, route oral; conditions: in vivo
Cynomolgus monkey [24] = assay: AUC (0 to infinity) in female cynomolgus monkey plasma treated with [14C]sunitinib at 6 mg/kg, po administered as single dose by LC/MS/MS analysis; format: ADME, organism-based, Macaca fascicularis; design: time infinity, dose 6 mg/kg, dosed compound name [14C]Sunitinib, route oral; conditions: in vivo; summary of the method: as §5
Cynomolgus monkey [25] = assay: Terminal half life in female cynomolgus monkey plasma treated with [14C]sunitinib at 6 mg/kg, po administered as single dose by LC/MS/MS analysis; format: ADME, organism-based, Macaca fascicularis; design: dose 6 mg/kg, dosed compound name [14C]Sunitinib, route oral; conditions: in vivo
Cynomolgus monkey [26] = assay: Cmax in male cynomolgus monkey plasma treated with [14C]sunitinib at 6 mg/kg, po administered as single dose by LC/MS/MS analysis; format: ADME, organism-based, Macaca fascicularis; design: dose 6 mg/kg, dosed compound name [14C]Sunitinib, route oral; conditions: in vivo; summary of the method: as §5
Cynomolgus monkey [27] = assay: Tmax in male cynomolgus monkey plasma treated with [14C]sunitinib at 6 mg/kg, po administered as single dose by LC/MS/MS analysis; format: ADME, organism-based, Macaca fascicularis; design: dose 6 mg/kg, dosed compound name [14C]Sunitinib, route oral; conditions: in vivo
Cynomolgus monkey [28] = assay: AUC (0 to infinity) in male cynomolgus monkey plasma treated with [14C]sunitinib at 6 mg/kg, po administered as single dose by LC/MS/MS analysis; format: ADME, organism-based, Macaca fascicularis; design: time infinity, dose 6 mg/kg, dosed compound name [14C]Sunitinib, route oral; conditions: in vivo; summary of the method: as §5
Cynomolgus monkey [29] = assay: Terminal half life in male cynomolgus monkey plasma treated with [14C]sunitinib at 6 mg/kg, po administered as single dose by LC/MS/MS analysis; format: ADME, organism-based, Macaca fascicularis; design: dose 6 mg/kg, dosed compound name [14C]Sunitinib, route oral; conditions: in vivo
[30] = Retention time of compound by LC/MS/MS analysis; format: physicochemical; design: dosed compound name [14C]Sunitinib
Rattus norvegicus [31] = assay: Apparent terminal half life in female Sprague-Dawley rat plasma treated with [14C]sunitinib at 5 mg/kg, iv administered as single dose by LC/MS/MS analysis; format: ADME, organism-based; design: dose 5 mg/kg, dosed compound name [14C]Sunitinib, route intravenous; conditions: in vivo; summary of the method: as §3
[32] = Drug excretion in urine of male cynomolgus monkey treated with [14C]sunitinib at 6 mg/kg, po administered as single dose by liquid scintillation counting; format: ADME, organism-based, Macaca fascicularis; design: dose 6 mg/kg, dosed compound name [14C]Sunitinib, route oral; conditions: in vivo; summary of the method: as §1
[33] = Drug excretion in feces of female Sprague-Dawley rat treated with [14C]sunitinib at 15 mg/kg, po administered as single dose by liquid scintillation counting; format: ADME, organism-based; design: dose 15 mg/kg, dosed compound name [14C]Sunitinib, route oral; conditions: in vivo
Summary of the method: (§6)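 Female and male rats given one oral gavage dose, 15 mg/kg free base equivalents (50 µCi/kg). Urine and feces collected on dry ice, protected from light, over 0-4, 4-8 and 8-24 h, then daily to 72 h. Urine aliquots counted by liquid scintillation; homogenized feces combusted in oxygen before counting. Counts 5 min, external quench correction.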

[34] = Drug excretion in urine of female Sprague-Dawley rat treated with [14C]sunitinib at 15 mg/kg, po administered as single dose by liquid scintillation counting; format: ADME, organism-based; design: dose 15 mg/kg, dosed compound name [14C]Sunitinib, route oral; conditions: in vivo; summary of the method: as §6
[35] = Drug excretion in feces of male Sprague-Dawley rat treated with [14C]sunitinib at 15 mg/kg, po administered as single dose by liquid scintillation counting; format: ADME, organism-based; design: dose 15 mg/kg, dosed compound name [14C]Sunitinib, route oral; conditions: in vivo; summary of the method: as §6
[36] = Drug excretion in urine of male Sprague-Dawley rat treated with [14C]sunitinib at 15 mg/kg, po administered as single dose by liquid scintillation counting; format: ADME, organism-based; design: dose 15 mg/kg, dosed compound name [14C]Sunitinib, route oral; conditions: in vivo; summary of the method: as §6
[37] = Drug excretion in urine of human treated with [14C]sunitinib at 50 mg, po administered as single dose by liquid scintillation counting; conditions: in vivo

Compound recovery [1]: 6.2% | Compound recovery [2]: 6.3% | Compound recovery [3]: metabolite_not_detected
Compound: Cc1[nH]c(/C=C2\C(=O)Nc3ccc(F)cc32)c(C)c1C(=O)NCC(=O)O

Compound recovery [4]: 18.5% | Compound recovery [5]: 0.5% | Compound recovery [6]: 1.4% | Cmax (Rattus norvegicus [7]): 1412 ng/mL | Tmax (Rattus norvegicus [8]): 7 h | AUC (Rattus norvegicus [9]): 37225 ng·h/mL | t1/2 lambda z (Rattus norvegicus [10]): 9 h | Cmax (Rattus norvegicus [11]): 4561 ng/mL | Tmax (Rattus norvegicus [12]): 6 h | AUC (Rattus norvegicus [13]): 68854 ng·h/mL | t1/2 lambda z (Rattus norvegicus [14]): 7.1 h | Cmax (Rattus norvegicus [15]): 450 ng/mL | Tmax (Rattus norvegicus [16]): 3 h | AUC (Rattus norvegicus [17]): 6724 ng·h/mL | Cmax (Homo sapiens [18]): 6.2 ng/mL | Tmax (Homo sapiens [19]): 6.7 h | AUC (Homo sapiens [20]): 592.6 ng·h/mL | beta t1/2 (Homo sapiens [21]): 93.2 h | Cmax (Cynomolgus monkey [22]): 54 ng/mL | Tmax (Cynomolgus monkey [23]): 7 h | AUC (Cynomolgus monkey [24]): 1272 ng·h/mL | beta t1/2 (Cynomolgus monkey [25]): 19 h | Cmax (Cynomolgus monkey [26]): 67 ng/mL | Tmax (Cynomolgus monkey [27]): 8 h | AUC (Cynomolgus monkey [28]): 1383 ng·h/mL | beta t1/2 (Cynomolgus monkey [29]): 19 h | Retention_time [30]: 2.5 min | t1/2 lambda z (Rattus norvegicus [31]): 8.4 h | Compound recovery [32]: 1.1% | Compound recovery [33]: 32.1% | Compound recovery [34]: 1.4% | Compound recovery [35]: 21% | Compound recovery [36]: 1.7% | Compound recovery [3]: 25% | Compound recovery [37]: 6.9%
Compound: CCNCCNC(=O)c1c(C)[nH]c(/C=C2\C(=O)Nc3ccc(F)cc32)c1C
